# Calls of active or inactive are those of the source. No cut-off for these calls is given here.
# Key:
# [1] = test system: HCT-116; experiment: Antiproliferative activity against human HCT116 cells assessed as decrease in total cell population at 27 uM after 48 hrs; format: functional; set-up: scale not given: the % may be the effect or the level left
# How it was run: (§1)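 Cells seeded (8 · 10^5 per 60 mm dish), allowed to settle 24 h at 37 °C, 5% CO2, then treated with a single concentration for 24 or 48 h. Adherent and floating cells counted by Coulter counter. Total cell number given as % of untreated control; floating cells as % of total cell number.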
# [2] = test system: HeLa; experiment: Cell cycle arrest in human HeLa cells assessed as accumulation at G0/G1 phase at 64 uM after 24 hrs; format: functional
# How it was run: (§2)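 Cells seeded at 8 · 10^5 per 60 mm dish, allowed to settle 24 h (37 °C, 5% CO2), then exposed to the drug for 24 or 48 h. Adherent plus floating cells (5 · 10^5) were fixed in cold 70% ethanol at −20 °C overnight, treated with RNase A (100 µg/mL) and stained with propidium iodide (20 µg/mL) in Vindelov's solution for 30 min at RT. Flow cytometry used 488 nm excitation, FL-2 at 585 ± 21 nm, and histograms were modelled for G0/G1, S and G2/M fractions.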
# [3] = test system: HeLa; experiment: Cell cycle arrest in human HeLa cells assessed as accumulation at S phase at 64 uM after 24 hrs; format: functional; how it was run: as §2
# [4] = test system: HeLa; experiment: Induction of apoptosis in human HeLa cells at 64 uM after 48 hrs; format: functional
# How it was run: (§3)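 After 24 or 48 h of drug exposure, all cells were collected, combining trypsinised adherent cells with floating cells from the medium. Cells (1 × 10^6) were fixed in cold 70% ethanol overnight at −20 °C and stained with DAPI (10 µg/mL) for 30 min in the dark at RT. Under fluorescence microscopy, 300 cells per sample were scored, with condensed or fragmented nuclei counted as apoptotic.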
# [5] = test system: HCT-116; experiment: Antiproliferative activity against human HCT116 cells assessed as increase of floating cells in total cell population at 27 uM after 24 hrs; format: functional; how it was run: as §1
# [6] = test system: HCT-116; experiment: Induction of apoptosis in human HCT116 cells at 27 uM after 48 hrs; format: functional; how it was run: as §3
# [7] = test system: HeLa; experiment: Cell cycle arrest in human HeLa cells assessed as accumulation at G2/M phase at 64 uM after 24 hrs; format: functional; how it was run: as §2
# [8] = test system: HCT-116; experiment: Cell cycle arrest in human HCT116 cells assessed as accumulation at G0/G1 phase at 27 uM after 48 hrs; format: functional
# How it was run: (§4)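 Adherent plus floating cells (5 · 10^5) collected 24 or 48 h after treatment, fixed in cold 70% ethanol at −20 °C overnight, washed in PBS. RNase A (100 µg/mL) and propidium iodide (20 µg/mL) in Vindelov's solution, 30 min at RT. Flow cytometry with 488 nm excitation, emission 585 ± 21 nm; % cells per cycle phase from DNA content histograms.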
# [9] = test system: HeLa; experiment: Antiproliferative activity against human HeLa cells assessed as increase of floating cells in total cell population at 64 uM after 24 hrs; format: functional; how it was run: as §1
# [10] = test system: HCT-116; experiment: Induction of apoptosis in human HCT116 cells at 27 uM after 24 hrs; format: functional; how it was run: as §3
# [11] = test system: HCT-116; experiment: Cell cycle arrest in human HCT116 cells assessed as accumulation at G2/M phase at 27 uM after 48 hrs; format: functional; how it was run: as §2
# [12] = test system: HeLa; experiment: Cytotoxicity against human HeLa cells after 72 hrs by MTT assay; format: functional, cell-based
# [13] = test system: HCT-116; experiment: Cell cycle arrest in human HCT116 cells assessed as accumulation at G0/G1 phase at 27 uM after 24 hrs; format: functional; how it was run: as §4
# [14] = test system: HeLa; experiment: Antiproliferative activity against human HeLa cells assessed as decrease in total cell population at 64 uM after 48 hrs; format: functional; set-up: scale not given: the % may be the effect or the level left; how it was run: as §1
# [15] = test system: HCT-116; experiment: Cytotoxicity against human HCT116 cells after 72 hrs by MTT assay; format: functional, cell-based; details: Homo sapiens, HCT-116, 72 h
# [16] = test system: DNA; experiment: Binding affinity to calf thymus DNA at 4 uM by fluorescence spectrophotometric titration; format: nucleic-acid assay; details: Bos taurus
# How it was run: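 ctDNA sonicated in TE buffer, concentration taken from A260 and given in base pairs. Compound (4 µM) in 0.01 M Tris, pH 7.4, 25 °C titrated with ctDNA (0–55 µM bp) until spectra stopped changing. Excitation 424 nm, slit widths 10 nm; binding constant derived from the change in emission.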
# [17] = test system: HCT-116; experiment: Cytotoxicity against human HCT116 cells after 48 hrs by MTT assay; format: functional, cell-based; details: HCT-116, 48 h
# [18] = test system: HeLa; experiment: Cell cycle arrest in human HeLa cells assessed as accumulation at G2/M phase at 64 uM after 48 hrs; format: functional; how it was run: as §2
# [19] = test system: HCT-116; experiment: Cell cycle arrest in human HCT116 cells assessed as accumulation at G2/M phase at 27 uM after 24 hrs; format: functional; how it was run: as §2
# [20] = test system: HeLa; experiment: Cell cycle arrest in human HeLa cells assessed as accumulation at S phase at 64 uM after 48 hrs; format: functional; how it was run: as §2
# [21] = test system: HeLa; experiment: Cell cycle arrest in human HeLa cells assessed as accumulation at G0/G1 phase at 64 uM after 48 hrs; format: functional; how it was run: as §2
# [22] = test system: HCT-116; experiment: Cell cycle arrest in human HCT116 cells assessed as accumulation at S phase at 27 uM after 24 hrs; format: functional; how it was run: as §2
# [23] = test system: HeLa; experiment: Antiproliferative activity against human HeLa cells assessed as decrease in total cell population at 64 uM after 24 hrs; format: functional; set-up: scale not given: the % may be the effect or the level left; how it was run: as §1
# [24] = test system: HeLa; experiment: Antiproliferative activity against human HeLa cells assessed as increase of floating cells in total cell population at 64 uM after 48 hrs; format: functional; how it was run: as §1
# [25] = test system: HCT-116; experiment: Antiproliferative activity against human HCT116 cells assessed as increase of floating cells in total cell population at 27 uM after 48 hrs; format: functional; how it was run: as §1
# [26] = test system: HCT-116; experiment: Cell cycle arrest in human HCT116 cells assessed as accumulation at S phase at 27 uM after 48 hrs; format: functional; how it was run: as §2
# [27] = test system: DNA; experiment: Binding affinity to calf thymus DNA at 5.5 uM by absorption titration; format: nucleic-acid assay; details: Bos taurus
# How it was run: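 Compound (5.5 µM) in 0.01 M Tris, pH 7.4, 25 °C. UV–vis spectra recorded over ctDNA 0–35 µM bp in 5 µM steps, corrected for dilution. ctDNA concentration from A260, expressed in base pairs.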
# [28] = test system: HeLa; experiment: Induction of apoptosis in human HeLa cells at 64 uM after 24 hrs; format: functional; how it was run: as §3
# [29] = test system: HCT-116; experiment: Antiproliferative activity against human HCT116 cells assessed as decrease in total cell population at 27 uM after 24 hrs; format: functional; set-up: scale not given: the % may be the effect or the level left; how it was run: as §1
# [30] = test system: HeLa; experiment: Cytotoxicity against human HeLa cells after 48 hrs by MTT assay; format: functional, cell-based
# [31] = test system: DNA; experiment: Binding affinity to calf thymus DNA at 50 uM by circular dichroism spectrophotometric titration; format: nucleic-acid assay; details: Bos taurus
compound,measurement,setting,value
CCNC(=O)Nc1ccc2cc3ccc(NC(=O)NCC)cc3nc2c1.Cl,Activity,[1],75.37%
same,Activity,[2],63.51%
same,Activity,[3],23.73%
same,Activity,[4],0.89%
same,Activity,[5],6.2%
same,Activity,[6],3.44%
same,Activity,[7],12.75%
same,Activity,[8],53.7%
same,Activity,[9],3.58%
same,Activity,[10],3.22%
same,Activity,[11],14.85%
same,IC50,[12],60 µM
same,Activity,[13],47.44%
same,Activity,[14],93.61%
same,IC50,[15],34.7 µM
same,K,[16],4.2 ×10⁵ /M
same,IC50,[17],27.6 µM
same,Activity,[18],9.23%
same,Activity,[19],18.5%
same,Activity,[20],19.5%
same,Activity,[21],71.26%
same,Activity,[22],34.06%
same,Activity,[23],95.15%
same,Activity,[24],4.63%
same,Activity,[25],5.68%
same,Activity,[26],31.45%
same,Activity,[27],Active
same,Activity,[28],1.33%
same,Activity,[29],79.4%
same,IC50,[30],63.9 µM
same,Activity,[31],Active

# — ChEMBL document CHEMBL1157145, “Cytotoxic activity of proflavine diureas: synthesis, antitumor, evaluation and DNA binding properties of 1',1''-(acridin-3,6-diyl)-3',3''-dialkyldiureas” (Bioorg Med Chem, 2008)
